# Source: ChEMBL document CHEMBL4339193, “Phenotypic Screening-Based Identification of 3,4-Disubstituted Piperidine Derivatives as Macrophage M2 Polarization Modulators: An Opportunity for Treating Multiple Sclerosis” (J Med Chem, 2019)
# Calls of active or inactive are those of the source. The calls are words filed in the database; no cut-off is given here.
# Columns and labels:
# RAW264.7 [1] = experiment: Modulation of M1 polarization in mouse RAW264.7 cells assessed as change in Mcp1 mRNA expression at 300 nM measured after 24 hrs by qRT-PCR analysis relative to control; format: functional, cell-based; settings: RAW264.7, 24 h, read-out: FC
# Procedure, shortened: (§1)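 RAW264.7 cells (DMEM, 10% FBS) exposed 24 h to 300 nM compound alone; LPS 50 ng/ml as positive control. Mcp1 mRNA by qRT-PCR; fold change = dosed group level / control group level.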
# RAW264.7 [2] = experiment: Modulation of M2 polarization in mouse RAW264.7 cells assessed as change in Arg1 mRNA expression at 300 nM measured after 24 hrs by qRT-PCR analysis relative to control; format: functional
# Procedure, shortened: (§2)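 RAW264.7 cells (DMEM, 10% FBS) given 300 nM compound for 24 h; IL-4 20 ng/ml as positive control. Arg1 mRNA measured by qRT-PCR; fold change = expression in dosed group / expression in untreated control.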
# RAW264.7 [3] = experiment: Modulation of M2 polarization in mouse RAW264.7 cells assessed as up regulation of Arg1 mRNA expression at 300 nM measured after 24 hrs by qRT-PCR analysis; format: functional, cell-based; procedure, shortened: as §2
# RAW264.7 [4] = experiment: Modulation of M1 polarization in mouse RAW264.7 cells assessed as up regulation of Mcp1 mRNA expression at 300 nM measured after 24 hrs by qRT-PCR analysis; format: cell-based; settings: raw264.7, 24 h, 0.3 µM; procedure, shortened: as §1
SMILES,fold induction at 0.3 µM (RAW264.7 [1]),fold change (FC) (RAW264.7 [2]),Activity (RAW264.7 [3]),Activity (RAW264.7 [4])
O=C(NCCN1CCCC(c2ccccc2)C1)c1ccc(-c2ccn[nH]2)cc1 (stereo unspecified),1.52,1.48,–,–
COc1ccc(S(=O)(=O)Nc2ccc(OC)c(-c3ccc(O)cc3)c2)cc1,–,–,Active,–
Cl.Cn1ncc(Cl)c1-c1ccc(C(=O)N[C@@H]2CNCC[C@H]2c2ccc(Cl)c(C(F)(F)F)c2)cc1,5.08,2.82,–,–
CC(C)C[C@H](NC(=O)[C@H](Cc1ccccc1)NC(=O)C[C@H](NC(=O)c1ccc2ccccc2c1)c1ccccc1)C(=O)[C@]1(C)CO1,–,–,Active,–
Cl.Cn1nccc1-c1ccc(C(=O)N[C@@H]2CNCC[C@H]2c2ccc(F)c(F)c2)cn1,1.23,0.85,–,–
Cl.Cn1ncc(Br)c1-c1ccc(C(=O)N[C@@H]2CNCC[C@H]2c2cccc(F)c2)cc1Cl,2.05,10.12,–,–
Cn1nccc1C(=O)N1C[C@@H](c2cc(F)cc(F)c2)[C@@H]2[C@H]1C1CCN2CC1,1.95,2.22,–,–
Cc1ccc(C(=O)N[C@@H]2CNCC[C@H]2c2cccc(F)c2)o1.Cl,1.89,1.76,–,–
Cl.Cn1nccc1-c1ccc(C(=O)N[C@@H]2CNCC[C@H]2c2cccc(F)c2)c(F)c1,1.54,10.05,Active,Non-Toxic
COc1ccc(NC(=O)c2ccc(-c3ccnn3C)cc2F)cc1,2.16,3.86,–,–
Cc1ccc([C@@H]2CN(C(=O)c3ccc(-c4ccn[nH]4)cc3)C[C@H]2N(C)C)cc1,1.24,4.85,–,–
Cl.O=C(N[C@@H]1CNCC[C@H]1c1cccc(F)c1)c1ccccc1F,1.72,1.01,–,–
CN(CC1Cc2ccccc2CN1C)C(=O)c1ccc(-c2ccn[nH]2)cc1 (stereo unspecified),1.14,2.35,–,–
CCNC(=O)c1ccc(-c2ccnn2C)cc1F,1.83,2.31,–,–
Cc1ccc(S(=O)(=O)N2CCN(c3nc4ccccc4nc3S(=O)(=O)c3ccc(F)cc3)CC2)cc1,–,–,Active,–
O=C(NCCN1CCC(c2ccccc2)CC1)c1ccc(-c2cc[nH]n2)cc1,2.14,3.92,–,–
Cl.Cn1ncc(Cl)c1-c1ccc(C(=O)N[C@@H]2CNCC[C@H]2c2ccc(F)c(F)c2)cc1,1.5,1.97,–,–
Cn1nccc1-c1ccc(C(=O)N[C@@H]2CNCC[C@H]2c2ccc(F)c(F)c2)cc1.O=C(O)C(O)C(O)C(=O)O,0.9,3.42,–,–
COc1ccccc1C(=O)N[C@@H]1CNCC[C@H]1c1cccc(F)c1.Cl,1.42,1.32,–,–
Cl.O=C(N[C@@H]1CNCC[C@H]1c1cccc(F)c1)c1ccc(F)cc1,1.64,0.91,–,–
Cl.Cn1nccc1C(=O)N[C@@H]1CNCC[C@H]1c1cccc(F)c1,2.05,1.62,–,–
Cc1cc(C(=O)N[C@@H]2CNCC[C@H]2c2cccc(F)c2)ccc1-c1c(Cl)cnn1C.Cl,2.44,8.35,–,–
O=C(NCC(c1ccccc1F)N1CCCC1)c1ccc(-c2cc[nH]n2)cc1 (stereo unspecified),1.34,1.09,–,–
Cl.Cn1ncc(Br)c1-c1ccc(C(=O)N[C@@H]2CNCC[C@H]2c2ccc(F)c(F)c2)cn1,1.32,0.56,–,–

SMILES,fold induction at 0.3 µM (RAW264.7 [1]),fold change (FC) (RAW264.7 [2]),Activity (RAW264.7 [3]),Activity (RAW264.7 [4])
Cc1cc(-c2ccnn2C)cnc1C(=O)N[C@@H]1CNCC[C@H]1c1cccc(F)c1.Cl,1.99,0.95,–,–
Cl.Cn1ncc(Cl)c1-c1ccc(C(=O)N[C@@H]2CNCC[C@H]2c2ccc(Cl)c(C(F)(F)F)c2)c(F)c1,3.54,10.33,–,–
Cl.Cn1nccc1-c1ccc(C(=O)N[C@@H]2CNCC[C@H]2c2ccc(Cl)c(C(F)(F)F)c2)cc1Cl,1.49,5.08,–,–
Cc1cc(-c2c(Br)cnn2C)cnc1C(=O)N[C@@H]1CNCC[C@H]1c1cccc(F)c1.Cl,1.63,0.71,–,–
Cn1nccc1-c1ccc(C(=O)Nc2ccc(F)cc2)c(F)c1,2.01,1.63,–,–
Cl.Cn1ncc(Br)c1-c1ccc(C(=O)N[C@@H]2CNCC[C@H]2c2cccc(F)c2)nc1,1.14,0.78,–,–
Cl.Cn1ncc(Cl)c1-c1ccc(C(=O)N[C@@H]2CNCC[C@H]2c2ccc(F)c(F)c2)cc1Cl,1.16,1.72,–,–
CC(=O)N[C@@H]1Cc2ccccc2[C@H]1NC(=O)c1cn[nH]c1-c1cccc(F)c1,2.14,0.8,–,–
Cc1cc(C(=O)N[C@@H]2CNCC[C@H]2c2ccc(Cl)c(C(F)(F)F)c2)ccc1-c1c(Cl)cnn1C.Cl,4.85,1.82,–,–
CCN(CC)C(=O)c1ccc(-c2ccnn2C)cc1F,1.97,1.96,–,–
Cn1ncc(Br)c1-c1ccc(C(=O)N[C@@H]2CNCC[C@H]2c2ccc(F)c(F)c2)cc1.O=C(O)C(O)C(O)C(=O)O,1.77,2.27,–,–
COc1cccc(-c2noc(-c3nn(-c4ccc(Cl)cc4)c4ccccc34)n2)c1,–,–,Active,–
O=C(Nc1n[nH]c(=O)c2ccccc12)c1cccc(C(=O)N2CCN(C(=O)C3CC3)CC2)c1,–,–,Active,–
O=C1NCCN(C(=O)c2ccc(-c3cc[nH]n3)cc2)C1Cc1ccccc1 (stereo unspecified),1.53,1.33,–,–
O=C(NCCN1CCC(c2ccccc2)C1)c1ccc(-c2cc[nH]n2)cc1 (stereo unspecified),1.86,2.22,–,–
"Cn1nccc1C(=O)N1CC(c2cc(F)cc(F)c2)C2[C@H]1C1CCN2CC1 (single isomer, unassigned)",1.4,1.16,–,–
Cc1cc(C(=O)N[C@@H]2CNCC[C@H]2c2cccc(F)c2)ccc1-c1c(Br)cnn1C.Cl,1.89,6.54,–,–
Cl.Cn1nccc1-c1ccc(C(=O)N[C@@H]2CNCC[C@H]2c2ccc(F)c(F)c2)c(F)c1,0.39,3.99,–,–
Cl.Cn1nccc1-c1ccc(C(=O)N[C@H]2CNCC[C@@H]2c2cccc(F)c2)c(F)c1,1.76,0.31,–,–
Cc1ccc(C(=O)N[C@@H]2CNCC[C@H]2c2cccc(F)c2)s1.Cl,1.54,1.44,–,–
Cl.Cn1nccc1-c1ccc(C(=O)N[C@H]2CCCNC2)c(F)c1,2.26,2.11,–,–
Cc1cc(-c2ccnn2C)cnc1C(=O)N[C@@H]1CNCC[C@H]1c1ccc(Cl)c(C(F)(F)F)c1.Cl,1.37,0.4,–,–
Cl.Cn1ncc(Cl)c1-c1ccc(C(=O)N[C@@H]2CNCC[C@H]2c2ccc(F)c(F)c2)cn1,1.01,0.27,–,–
